The source of these data is ChEMBL document CHEMBL2203081 (Bioorg Med Chem Lett, 2012).

SMILES strings stand for the structures. Active and inactive are the calls of the source. The calls are words filed in the database; no cut-off is given here.

The target of data set [1] is Serine/threonine-protein kinase 33 (Homo sapiens) (UniProt Q9BYT3). Description: Inhibition of STK33 assessed as residual activity at 10 uM.
In data set [2] the target is Ephrin type-B receptor 4 (Homo sapiens) (UniProt P54760). Description: Inhibition of EPH-B4 assessed as residual activity at 1 uM. Summed up:
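Standard radioactivity-based enzymatic kinase assays on a 131-kinase panel run by the Dundee profiling service; residual kinase activity recorded.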

Data set [3] addresses NT-3 growth factor receptor (Homo sapiens) (UniProt Q16288). Description: Inhibition of TRKC assessed as residual activity at 10 uM relative to control.
The subject of another data set is Brain. The data set is described as follows: AUClast in Swiss albino mouse brain at 10 mg/kg, po. Format: ADME, organism-based. Set-up: time 0 - last, dose 10 mg/kg, route oral. The conditions noted are these: in vivo. Summed up:
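Male Swiss Albino mice, single dose given intravenously (1 mg/kg) or orally (10 mg/kg). Drug measured in plasma and brain, with AUClast taken for each. The brain/plasma ratio is based on AUClast, and oral bioavailability is derived from the IV and PO plasma data.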

Data set [4] deals with Receptor-type tyrosine-protein kinase FLT3 (Homo sapiens), P36888 [D835H]. The data set is described as follows: Inhibition of FLT3 D835H mutant assessed as residual activity at 10 uM relative to control.
For data set [5], the target named is Mitogen-activated protein kinase 14 (Homo sapiens) (UniProt Q16539). Description: Inhibition of p38a MAPK assessed as residual activity at 1 uM.
Data set [6] has as its target Calcium/calmodulin-dependent protein kinase kinase 2 (Homo sapiens) (UniProt Q96RR4). The data set is described as follows: Inhibition of CAMKKb assessed as residual activity at 1 uM.
The target in data set [7] is Serine/threonine-protein kinase SIK2 (Homo sapiens) (UniProt Q9H0K1). The data set is described as follows: Inhibition of SIK2 assessed as residual activity at 10 uM.
Data set [8] has as its target Dual specificity mitogen-activated protein kinase kinase 1 (Homo sapiens) (UniProt Q02750). The data set is described as follows: Inhibition of MKK1 assessed as residual activity at 1 uM.
For data set [9], the target named is Citron Rho-interacting kinase (Homo sapiens) (UniProt O14578). Description: Inhibition of CIT assessed as residual activity at 10 uM relative to control.
Data set [10] deals with T1, NUAK family SNF1-like kinase 1 (Homo sapiens) (UniProt O60285).
T1 sequence (whole entry): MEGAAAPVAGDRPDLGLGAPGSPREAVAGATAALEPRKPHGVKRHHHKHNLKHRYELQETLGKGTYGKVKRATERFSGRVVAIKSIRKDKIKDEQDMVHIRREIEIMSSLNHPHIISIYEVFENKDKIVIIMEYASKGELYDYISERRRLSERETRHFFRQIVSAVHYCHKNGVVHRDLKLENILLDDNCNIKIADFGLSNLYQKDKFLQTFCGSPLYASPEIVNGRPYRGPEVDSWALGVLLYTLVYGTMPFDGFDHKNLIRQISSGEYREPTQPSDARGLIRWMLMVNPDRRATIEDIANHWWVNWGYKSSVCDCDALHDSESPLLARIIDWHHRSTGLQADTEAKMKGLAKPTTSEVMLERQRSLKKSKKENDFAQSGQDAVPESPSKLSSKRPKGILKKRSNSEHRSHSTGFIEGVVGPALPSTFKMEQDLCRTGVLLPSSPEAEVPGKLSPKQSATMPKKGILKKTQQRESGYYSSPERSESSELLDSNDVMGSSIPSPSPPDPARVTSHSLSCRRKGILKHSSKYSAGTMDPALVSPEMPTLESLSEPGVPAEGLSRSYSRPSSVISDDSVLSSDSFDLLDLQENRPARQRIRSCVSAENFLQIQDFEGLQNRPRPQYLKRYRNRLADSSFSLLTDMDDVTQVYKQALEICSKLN
The data set is described as follows: Inhibition of NUAK1 assessed as residual activity at 1 uM.

For data set [11], the system named is Mast/stem cell growth factor receptor Kit (Homo sapiens), P10721 [V559D]. Description: Inhibition of KIT V559D mutant assessed as residual activity at 10 uM relative to control.
The target of data set [12] is Serine/threonine-protein kinase N2 (Homo sapiens) (UniProt Q16513). Description: Inhibition of PKN2 assessed as residual activity at 10 uM relative to control.
Data set [13] concerns the target Casein kinase I isoform gamma-2 (Homo sapiens) (UniProt P78368). The data set is described as follows: Inhibition of CSNK1G2 assessed as residual activity at 10 uM relative to control. Summed up:
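Competition kinase-binding assay (KINOMEscan) across a non-redundant panel of 329 kinases beyond the radiometric panel; residual binding expressed relative to control.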

Data set [14] relates to Mus musculus. Description: Inhibition of LRRK2 in mouse assessed as inhibition of Ser935 autophosphorylation in spleen at 100 mg/kg, ip by immunoblot method. Format: functional, organism-based. Set-up: dose 100 mg/kg. (In general: In western blotting, separated proteins are transferred to a membrane and probed.)
In data set [15] the target is SRSF protein kinase 1 (Homo sapiens) (UniProt Q96SB4). The data set is described as follows: Inhibition of SRPK1 assessed as residual activity at 1 uM.
In data set [16] the target is Inhibitor of nuclear factor kappa-B kinase subunit alpha (Homo sapiens) (UniProt O15111). Description: Inhibition of IKK-alpha assessed as residual activity at 10 uM relative to control.
Data set [17] has as its target Serine/threonine-protein kinase 17B (Homo sapiens) (UniProt O94768). Description: Inhibition of DRAK2 assessed as residual activity at 10 uM relative to control. The procedure, abridged: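 Radioactivity-based enzymatic assay of kinase activity, run as part of a 131-kinase profiling panel at the National Centre for Protein Kinase Profiling, Dundee.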
Data set [18] concerns Mus musculus. The data set is described as follows: Inhibition of LRRK2 in mouse assessed as inhibition of Ser910 autophosphorylation in spleen at 100 mg/kg, ip by immunoblot method. The format is functional, organism-based. Set-up: dose 100 mg/kg.
Data set [19] concerns the target Ribosomal protein S6 kinase beta-1 (Homo sapiens) (UniProt P23443). The data set is described as follows: Inhibition of S6K1 assessed as residual activity at 1 uM.
Data set [20] deals with T2, Serine/threonine-protein kinase STK11 (Homo sapiens) (UniProt Q15831).
T2 sequence (whole entry): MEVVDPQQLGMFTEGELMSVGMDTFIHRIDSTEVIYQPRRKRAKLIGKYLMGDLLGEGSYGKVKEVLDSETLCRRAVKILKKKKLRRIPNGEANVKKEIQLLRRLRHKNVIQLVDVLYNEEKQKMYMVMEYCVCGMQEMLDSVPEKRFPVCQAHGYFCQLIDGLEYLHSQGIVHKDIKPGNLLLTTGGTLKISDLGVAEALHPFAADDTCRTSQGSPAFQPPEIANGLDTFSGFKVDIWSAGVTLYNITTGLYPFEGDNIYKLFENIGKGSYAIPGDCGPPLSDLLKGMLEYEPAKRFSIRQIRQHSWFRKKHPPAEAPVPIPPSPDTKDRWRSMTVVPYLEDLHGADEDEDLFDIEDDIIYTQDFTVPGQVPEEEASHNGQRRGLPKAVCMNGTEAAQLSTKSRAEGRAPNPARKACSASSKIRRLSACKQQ
Description: Inhibition of LKB1 assessed as residual activity at 10 uM relative to control.

Data set [21] addresses Leucine-rich repeat serine/threonine-protein kinase 2 (Homo sapiens) (UniProt Q5S007). The conditions noted are these: 0.01 to 1 uM.
Data set [22] deals with Mast/stem cell growth factor receptor Kit (Homo sapiens) (UniProt P10721). The data set is described as follows: Inhibition of KIT assessed as residual activity at 10 uM relative to control.

Chain of Serine/threonine-protein kinase SIK2 (Homo sapiens) (Q9H0K1 whole entry, looked up): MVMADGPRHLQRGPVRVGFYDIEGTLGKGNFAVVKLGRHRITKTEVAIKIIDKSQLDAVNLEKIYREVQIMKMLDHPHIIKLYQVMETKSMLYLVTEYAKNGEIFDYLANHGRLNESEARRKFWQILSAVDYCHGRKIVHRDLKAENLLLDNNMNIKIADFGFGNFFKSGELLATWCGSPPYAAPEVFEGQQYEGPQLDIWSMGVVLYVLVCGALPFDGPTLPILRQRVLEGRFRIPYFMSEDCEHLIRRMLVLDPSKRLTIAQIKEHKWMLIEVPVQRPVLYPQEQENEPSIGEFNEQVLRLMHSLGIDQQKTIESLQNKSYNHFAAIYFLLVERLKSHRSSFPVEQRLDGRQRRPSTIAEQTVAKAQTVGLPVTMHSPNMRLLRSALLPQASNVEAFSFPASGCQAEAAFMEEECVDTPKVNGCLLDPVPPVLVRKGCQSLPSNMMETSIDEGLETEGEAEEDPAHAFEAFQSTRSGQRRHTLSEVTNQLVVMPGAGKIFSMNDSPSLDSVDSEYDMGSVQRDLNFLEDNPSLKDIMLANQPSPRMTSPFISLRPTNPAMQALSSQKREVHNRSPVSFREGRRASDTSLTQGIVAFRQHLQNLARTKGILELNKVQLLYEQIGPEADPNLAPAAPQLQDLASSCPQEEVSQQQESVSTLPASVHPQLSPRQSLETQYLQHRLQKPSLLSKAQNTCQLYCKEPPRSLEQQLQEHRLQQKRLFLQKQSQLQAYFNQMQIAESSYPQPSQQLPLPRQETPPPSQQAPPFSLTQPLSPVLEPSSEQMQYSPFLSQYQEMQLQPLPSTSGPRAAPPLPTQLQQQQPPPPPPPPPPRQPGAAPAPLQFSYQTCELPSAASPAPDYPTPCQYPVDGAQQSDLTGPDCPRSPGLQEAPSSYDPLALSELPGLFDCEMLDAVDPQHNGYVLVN
Chain of Serine/threonine-protein kinase 17B (Homo sapiens) (O94768 whole entry): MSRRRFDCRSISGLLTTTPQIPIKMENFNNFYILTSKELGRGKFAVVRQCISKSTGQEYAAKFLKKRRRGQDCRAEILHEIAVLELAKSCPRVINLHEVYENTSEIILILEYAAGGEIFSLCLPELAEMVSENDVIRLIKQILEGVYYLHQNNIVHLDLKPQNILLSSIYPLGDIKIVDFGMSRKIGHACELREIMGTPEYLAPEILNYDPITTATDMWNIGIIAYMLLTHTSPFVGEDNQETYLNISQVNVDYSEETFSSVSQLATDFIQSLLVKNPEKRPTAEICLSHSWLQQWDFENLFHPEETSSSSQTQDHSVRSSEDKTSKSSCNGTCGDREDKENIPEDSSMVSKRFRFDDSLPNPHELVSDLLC
Chain of NT-3 growth factor receptor (Homo sapiens) (Q16288 32-839 limits assumed): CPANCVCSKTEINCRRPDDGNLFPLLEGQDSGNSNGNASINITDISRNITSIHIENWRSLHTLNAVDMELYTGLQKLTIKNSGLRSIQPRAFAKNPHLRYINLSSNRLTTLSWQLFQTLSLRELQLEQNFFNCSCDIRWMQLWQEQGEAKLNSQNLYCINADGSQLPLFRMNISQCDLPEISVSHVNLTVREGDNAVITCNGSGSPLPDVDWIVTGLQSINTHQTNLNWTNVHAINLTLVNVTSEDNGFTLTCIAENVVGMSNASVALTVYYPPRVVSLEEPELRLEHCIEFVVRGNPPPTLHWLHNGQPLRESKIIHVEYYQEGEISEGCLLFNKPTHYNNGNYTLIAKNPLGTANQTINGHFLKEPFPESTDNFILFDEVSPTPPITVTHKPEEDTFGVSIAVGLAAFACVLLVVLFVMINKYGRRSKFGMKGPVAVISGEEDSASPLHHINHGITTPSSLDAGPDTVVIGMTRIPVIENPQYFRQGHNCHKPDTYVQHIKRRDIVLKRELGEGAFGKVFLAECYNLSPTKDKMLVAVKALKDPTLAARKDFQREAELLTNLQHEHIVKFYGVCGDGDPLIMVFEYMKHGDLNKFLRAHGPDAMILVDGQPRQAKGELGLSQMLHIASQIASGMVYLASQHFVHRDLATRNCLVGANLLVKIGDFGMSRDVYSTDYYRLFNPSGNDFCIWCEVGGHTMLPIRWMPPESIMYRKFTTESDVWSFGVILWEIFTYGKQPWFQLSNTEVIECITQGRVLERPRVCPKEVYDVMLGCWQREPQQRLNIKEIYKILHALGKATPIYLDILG
Chain of Calcium/calmodulin-dependent protein kinase kinase 2 (Homo sapiens) (Q96RR4 2-588 limits assumed): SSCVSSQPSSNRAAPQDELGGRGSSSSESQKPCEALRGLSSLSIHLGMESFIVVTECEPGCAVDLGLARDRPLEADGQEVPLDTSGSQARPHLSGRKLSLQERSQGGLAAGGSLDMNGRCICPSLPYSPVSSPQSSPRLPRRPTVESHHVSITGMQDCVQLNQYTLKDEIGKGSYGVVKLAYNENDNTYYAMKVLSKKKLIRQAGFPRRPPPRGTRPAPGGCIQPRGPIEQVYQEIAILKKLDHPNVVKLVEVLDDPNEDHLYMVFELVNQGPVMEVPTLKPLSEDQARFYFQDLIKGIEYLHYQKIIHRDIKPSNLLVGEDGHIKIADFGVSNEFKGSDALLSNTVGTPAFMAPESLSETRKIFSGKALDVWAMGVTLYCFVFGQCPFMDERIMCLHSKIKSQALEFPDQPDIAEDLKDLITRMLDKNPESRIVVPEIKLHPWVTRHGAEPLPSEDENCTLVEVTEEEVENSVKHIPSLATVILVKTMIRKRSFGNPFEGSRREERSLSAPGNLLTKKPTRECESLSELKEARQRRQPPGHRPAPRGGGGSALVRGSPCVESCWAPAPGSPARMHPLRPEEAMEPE
Chain of Dual specificity mitogen-activated protein kinase kinase 1 (Homo sapiens) (Q02750 whole entry): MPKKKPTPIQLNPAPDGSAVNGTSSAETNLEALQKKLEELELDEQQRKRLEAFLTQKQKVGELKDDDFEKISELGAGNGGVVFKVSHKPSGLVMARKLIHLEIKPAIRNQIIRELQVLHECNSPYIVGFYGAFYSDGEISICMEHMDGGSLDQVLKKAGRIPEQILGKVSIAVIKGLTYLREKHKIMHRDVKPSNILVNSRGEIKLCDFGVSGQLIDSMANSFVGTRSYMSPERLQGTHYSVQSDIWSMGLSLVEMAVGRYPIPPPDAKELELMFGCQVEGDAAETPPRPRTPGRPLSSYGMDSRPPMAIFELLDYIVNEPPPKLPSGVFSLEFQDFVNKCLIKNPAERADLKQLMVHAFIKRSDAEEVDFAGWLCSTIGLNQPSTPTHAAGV
Chain of SRSF protein kinase 1 (Homo sapiens) (Q96SB4 whole entry): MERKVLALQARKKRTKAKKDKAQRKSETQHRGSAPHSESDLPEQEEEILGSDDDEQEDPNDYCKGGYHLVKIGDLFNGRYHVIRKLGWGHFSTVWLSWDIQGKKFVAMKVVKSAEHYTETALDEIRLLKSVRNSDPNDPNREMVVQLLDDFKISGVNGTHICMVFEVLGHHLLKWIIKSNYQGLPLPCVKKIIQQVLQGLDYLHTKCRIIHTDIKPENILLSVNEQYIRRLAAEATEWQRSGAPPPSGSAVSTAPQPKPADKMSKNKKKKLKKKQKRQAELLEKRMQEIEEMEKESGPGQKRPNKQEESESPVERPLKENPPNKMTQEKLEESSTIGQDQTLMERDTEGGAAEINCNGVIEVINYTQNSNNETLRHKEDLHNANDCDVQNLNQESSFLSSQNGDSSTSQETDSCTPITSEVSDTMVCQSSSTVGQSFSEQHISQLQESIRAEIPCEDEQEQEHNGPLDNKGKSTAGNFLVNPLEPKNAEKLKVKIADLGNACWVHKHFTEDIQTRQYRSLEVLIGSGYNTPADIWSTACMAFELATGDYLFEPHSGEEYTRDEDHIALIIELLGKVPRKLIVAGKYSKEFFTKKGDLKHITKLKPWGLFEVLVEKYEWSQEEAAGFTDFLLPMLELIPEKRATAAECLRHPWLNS
Chain of Mitogen-activated protein kinase 14 (Homo sapiens) (Q16539 whole entry): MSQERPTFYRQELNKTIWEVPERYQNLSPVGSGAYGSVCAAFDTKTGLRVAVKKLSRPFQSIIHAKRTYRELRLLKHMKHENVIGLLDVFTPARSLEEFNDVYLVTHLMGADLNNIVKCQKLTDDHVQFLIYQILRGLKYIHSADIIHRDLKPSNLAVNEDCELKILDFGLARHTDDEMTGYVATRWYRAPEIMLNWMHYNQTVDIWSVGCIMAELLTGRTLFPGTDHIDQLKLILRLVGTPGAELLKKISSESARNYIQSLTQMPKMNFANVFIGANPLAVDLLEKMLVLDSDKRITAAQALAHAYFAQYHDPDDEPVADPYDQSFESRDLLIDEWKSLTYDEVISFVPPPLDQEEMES
Chain of Ribosomal protein S6 kinase beta-1 (Homo sapiens) (P23443 whole entry, looked up): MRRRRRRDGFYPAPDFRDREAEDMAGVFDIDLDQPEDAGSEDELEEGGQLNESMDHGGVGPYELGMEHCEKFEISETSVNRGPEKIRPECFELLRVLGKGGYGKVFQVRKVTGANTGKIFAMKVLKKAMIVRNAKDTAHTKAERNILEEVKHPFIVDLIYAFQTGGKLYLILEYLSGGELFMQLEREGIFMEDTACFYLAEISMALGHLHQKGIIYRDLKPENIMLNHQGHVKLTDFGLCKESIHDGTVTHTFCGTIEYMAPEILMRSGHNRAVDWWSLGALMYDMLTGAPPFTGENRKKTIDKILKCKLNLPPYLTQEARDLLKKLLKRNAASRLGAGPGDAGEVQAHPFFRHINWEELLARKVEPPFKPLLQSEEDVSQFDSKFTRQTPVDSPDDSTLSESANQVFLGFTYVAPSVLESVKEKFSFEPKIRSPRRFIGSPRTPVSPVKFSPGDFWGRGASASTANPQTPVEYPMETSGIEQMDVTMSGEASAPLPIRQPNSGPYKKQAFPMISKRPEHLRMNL

As to `O=C(Nc1cccnc1)c1cc(-c2ccnc(F)c2)ccc1OCc1ccccc1`, the Activity was determined as 56% in data set [1]; 118% in [2]; 62% in [3]; 13% in data set [4]; 101% in data set [5]; 71% in data set [6]. For the same molecule, the Activity in data set [7] came out at 111%; in data set [8] it was 77%; in [9], 48%; in data set [10] it was 71%; in [11], 70%; in [12] it was 20%. Also, the Activity in data set [13] was 27%; in [15], 61%; in data set [16] it was 58%; in data set [17] it was 72%; in data set [19], 101%; in [20] it was 71%. In addition, the Activity in [22] was 39%. The molecule also had an AUClast in the data set on Brain of 1.5394 µg·h/mL. The inhibition result (with Mus musculus [14]; in the data set with Mus musculus [18]; in data set [21]) was “Active” each time.
